Source: PubChem (Sanford-Burnham Center for Chemical Genomics)
APJ ag: agonists of human apelin receptor APJ, primary screen, CHO-K1 cells, PathHunter beta-arrestin, luminescence; P35414; 0% DMSO wells, 100% apelin; activation, % at 20 µM; actives 0.11% (n = 330,000); AID 2520, 2010;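 active = activation more than six SD over the plate average, tested at 20 µM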;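 note: 0% = DMSO alone and 100% = apelin-13 at 10 nM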
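Assay system – PathHunter CHO-K1 APJ (AGTRL-1) beta-arrestin reporter cells · Compound – one dose, 20 µM compound, 1% DMSO · Timing – compound 90 min 25 °C, reagent 1 h · Measured by – luminescence from split beta-galactosidase complementation, Galacton Star/Emerald II substrate · Measure – beta-arrestin recruitment to APJ as agonist activity, luminescent signal · Benchmarks – DMSO vs Apelin-13 10 nM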
CXCR6 block: CXCR6 receptor inhibitors, primary screen, cell-based, beta-arrestin, luminescence, CHO-K1 PathHunter, 1536-well; C-X-C chemokine receptor type 6 (Homo sapiens), O00574; actives 0.36% (n = 360,000); AID 602244, 2012; inhibition, % at 20 µM; in the data active = inhibition above about 34%, passing the limit was not always enough;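 note: antagonist mode with CXCL16 agonist at 10 nM final; 0% = 10 nM CXCL16 with DMSO and 100% = unstimulated wells without agonist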
Target sequence (O00574 whole entry, looked up): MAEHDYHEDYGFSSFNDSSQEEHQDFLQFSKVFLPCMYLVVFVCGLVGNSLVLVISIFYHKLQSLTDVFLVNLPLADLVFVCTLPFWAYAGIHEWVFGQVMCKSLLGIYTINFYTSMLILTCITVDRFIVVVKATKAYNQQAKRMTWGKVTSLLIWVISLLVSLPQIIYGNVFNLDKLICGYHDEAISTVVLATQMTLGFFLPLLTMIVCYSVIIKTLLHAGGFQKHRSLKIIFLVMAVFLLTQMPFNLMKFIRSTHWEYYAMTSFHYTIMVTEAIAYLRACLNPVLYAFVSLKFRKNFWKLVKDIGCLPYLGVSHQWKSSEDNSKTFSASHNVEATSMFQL
APJ antagonist: antagonists of human apelin receptor APJ, primary screen, CHO-K1 cells, beta-arrestin complementation, luminescence | P35414 | inhibition, % at 20 µM | actives 0.32% (n = 330,000) | AID 2521, 2010;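 active = inhibition above about 40% at 20 µM, limit read from the data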;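 note: cells challenged with 10 nM apelin-13 agonist together with compound; plate controls were apelin-13 plus DMSO wells for no effect and DMSO wells lacking apelin-13 for full effect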
CCR6 antagonist: CCR6 receptor antagonists, primary screen, cell-based, CHO-K1, luminescence, beta-arrestin, uHTS; AID 493098, 2011; inhibition, % at 20 µM; actives 0.49% (n = 340,000); CHO-K1 CCR6 PathHunter beta-arrestin, CCL20-stimulated;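 active = compounds whose inhibition of the agonist-driven luminescence signal at 20 µM reaches about 50%, limit read from the data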;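 note: cells stimulated with CCL20 at 14 nM final; plate controls were DMSO with CCL20 for no effect and DMSO without agonist for full effect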
EBI2 antag: EBI2 receptor antagonists, beta-arrestin recruitment, primary screen, cell-based, luminescence, 7a,25-OHC stimulation, uHTS; G-protein coupled receptor 183 (Homo sapiens), P32249; 7a,25-OHC stimulated; inhibition, % at 5 µM; actives 0.81% (n = 360,000); in the data active = inhibition above about 38%;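 note: enzyme fragment complementation signal reports receptor beta-arrestin coupling in cells; 0% = agonist plus DMSO wells and 100% = wells without agonist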
Target sequence (P32249 whole entry, looked up, the tested form may be a part): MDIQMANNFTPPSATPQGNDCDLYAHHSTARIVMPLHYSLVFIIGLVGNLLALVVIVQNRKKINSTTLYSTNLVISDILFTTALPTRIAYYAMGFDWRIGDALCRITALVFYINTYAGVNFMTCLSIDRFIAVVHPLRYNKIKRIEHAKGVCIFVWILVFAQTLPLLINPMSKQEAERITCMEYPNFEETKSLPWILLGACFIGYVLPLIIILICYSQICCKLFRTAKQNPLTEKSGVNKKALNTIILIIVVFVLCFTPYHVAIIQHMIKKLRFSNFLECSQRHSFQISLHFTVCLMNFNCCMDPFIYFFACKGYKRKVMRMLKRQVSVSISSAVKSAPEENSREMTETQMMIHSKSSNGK
EBI2 conf: EBI2 antagonist hit retest, beta-arrestin, confirmation, cell-based, single concentration, luminescence, 7a,25-OHC stimulation; shares compounds with EBI2 antag; 7a,25-OHC antagonism; actives 29% (n = 2,400); inhibition, % at 5 µM; AID 651997, 2013;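 active = inhibition of at least 50%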
EBI2 ag: EBI2 agonist activity of antagonist hits, confirmation, counter-screen for EBI2 antagonist project, cell-based, single concentration, agonist mode, luminescence; shares compounds with EBI2 antag; EBI2-expressing cells, 60 min; 0% vehicle, 100% 7α,25-dihydroxycholesterol control; activation, % at 5 µM; 2,400 tested, under 10 active; AID 652000, 2013;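 active = activation of at least 50%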
bGal counter: E. coli beta-galactosidase enzyme inhibition, confirmation, counter-screen for EBI2 antagonist project, biochemical, luminescence, single concentration. purified beta-galactosidase, luminescent Galacton Star, 15 min. actives 1% (n = 2,400). shares compounds with EBI2 antag. inhibition, % at 5 µM;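 active = replicate-average signal at least 3 plate SD below neutral wells, shown as high inhibition, flagging enzyme-inhibiting false positives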;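 note: 0% = DMSO wells with enzyme and 100% = wells lacking enzyme; higher means stronger loss of beta-gal luminescence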
The depositor's hits bear a star; / = not tested or not shown. An excerpt weighted towards active compounds, which were near 1.5% of everything screened.

SMILES | APJ ag | CXCR6 block | APJ antagonist | CCR6 antagonist | EBI2 antag | EBI2 conf | EBI2 ag | bGal counter
O=C(Nc1ccc2ccccc2n1)c1ccc(Cl)cc1 | -2 | 5 | 6 | 10 | 61* | 39 | -1 | 7
CCCCN(CCCC)CCNC(=O)CSCc1ccc(C)cc1 | -7 | 6 | -3 | 4 | 8 | / | / | /
COc1ccc(N2CCN(C(CNC(=O)C(=O)NCCc3c[nH]c4ccccc34)c3ccco3)CC2)cc1 (configuration not stated) | 0 | 10 | 1 | 1 | 49* | 45 | -1 | -22
Cc1ccc(C2CCN(C(=O)Nc3ccc(F)cc3)C2)cc1 (configuration not stated) | -2 | 9 | -4 | 7 | 71* | 54* | 2 | -2
COc1ccc(OC)c(C2=Nn3c(nnc3-c3ccco3)SC2)c1 | 0 | 11 | 17 | 15 | 32 | / | / | /
NS(=O)(=O)c1ccc(CNC(=O)c2sccc2-c2ccccc2)cc1 | -8 | -6 | -7 | 4 | 2 | / | / | /
O=C(c1ccc([N+](=O)[O-])cc1)N1CCN(Cc2ccccc2)CC1 | -3 | -2 | 2 | 8 | 16 | / | / | /
CC(C)c1ccc(NC(=O)CSc2n[nH]c(=O)n2-c2cccnc2)cc1 | 3 | -11 | -18 | -10 | 7 | / | / | /
CCN(CC)c1ccc(/C=N/NC(=O)Nc2ccccc2)cc1 | -5 | -5 | 9 | 0 | 40* | 52* | 0 | -10
O=C(Nc1cccc(OC(F)(F)F)c1)c1ccc(-c2cccnc2)c2ccoc12 | / | -2 | / | / | 38* | 29 | -1 | -15
Cc1cccc(C)c1N1CCN(C(=O)Nc2ccc3c(c2)OCCO3)CC1 | 1 | -4 | -5 | 8 | 64* | 54* | 0 | 7
CCCOc1ccc(/C=C/C(=O)N2CCOCC2)cc1 | 3 | 4 | -16 | 4 | -12 | / | / | /
CCOc1cc(/C=N/NC(=O)c2ccc(CN3CCOCC3)cc2)ccc1OCc1ccccc1 | 4 | 1 | -3 | -4 | 55* | 60* | -1 | -20
COc1cc2ccccc2cc1C(=O)N1CCN(C(C)=O)CC1 | -4 | 5 | 9 | 5 | 66* | 52* | 0 | -13
COc1ccc(C(=O)Nc2ccc3ccccc3c2)cc1 | 3 | -5 | 1 | 15 | 55* | 38 | 0 | -6
O=C(NCc1nnc(SCC(=O)N2CCOCC2)o1)c1ccccc1 | / | 4 | / | / | -7 | / | / | /
CN(C)S(=O)(=O)N1CCN(CC(O)COc2ccc3cc(Br)ccc3c2)CC1 (configuration not stated) | 2 | -14 | 1 | -7 | 85* | 67* | 1 | 9
Cn1nnc(NC(=O)c2cccc([N+](=O)[O-])c2)n1 | 3 | 8 | 14 | -5 | 6 | / | / | /
COc1ccc(OCC(=O)N2CCN(C(=O)c3ccc(F)cc3)CC2)cc1 | 0 | 8 | 8 | 7 | 79* | 65* | 1 | 5
O=C(c1ccc(Cl)cc1)N1CCCC(C(=O)N2CCCCC2)C1 (configuration not stated) | -2 | -14 | 7 | 1 | -2 | / | / | /
O=C(CN1CCN(S(=O)(=O)c2ccc(F)c(F)c2)CC1)Nc1ccccc1C(=O)NC1CC1 | -2 | -4 | 1 | 7 | 10 | / | / | /
CCCS(=O)(=O)N1CCN(C(=O)COc2ccc(OC)cc2)CC1 | -2 | 1 | -25 | -8 | 62* | 42 | 2 | 11
O=C(c1ccc(-c2ccccc2)cc1)N1CCN(c2ncccn2)CC1 | -7 | 2 | 0 | -10 | 49* | 33 | 0 | 2
O=C(c1ccc2ccccc2c1)N1CCN(Cc2ccccc2)CC1 | -2 | -4 | -19 | 7 | 90* | 77* | 1 | 6
CC(C)NC(=O)CCc1nc2cccnc2n1-c1ccccc1 | -4 | -3 | 14 | 5 | 0 | / | / | /
SMILES | APJ ag | CXCR6 block | APJ antagonist | CCR6 antagonist | EBI2 antag | EBI2 conf | EBI2 ag | bGal counter
COc1ccc(S(=O)(=O)N2CCCN(CC(=O)Nc3ccc(OC)c(Cl)c3)CC2)cc1 | 1 | -18 | 7 | 3 | 21 | / | / | /
COc1ccccc1N1CCN(C(=O)CN(C)S(=O)(=O)c2ccc(C)cc2)CC1 | / | -3 | / | / | -1 | / | / | /
CCOC(=O)/C(=C\c1ccc(N2CCC(c3ccccc3)=N2)cc1)C(C)=O | / | 11 | / | 18 | 48* | 53* | 0 | 3
COc1cccc(C(=O)OCC(=O)NCCC2=CCCCC2)c1 | -3 | -8 | 6 | 14 | 3 | / | / | /
Cc1ccc(NC2=CC(=O)CC(c3ccccc3)C2)cc1 (configuration not stated) | 0 | -6 | 2 | 6 | 55* | 42 | 2 | 5
O=C(CNC(=O)[C@@H]1Cc2ccccc2CN1)Nc1ccc2c(c1)OCCO2 | -1 | -2 | 11 | 7 | 7 | / | / | /
O=C(/C=C/c1ccc(F)cc1)N1CCN(Cc2ccccc2)CC1 | 0 | -11 | -7 | 1 | 93* | 80* | 2 | 0
O=C(Nc1ccc2c(c1)OCO2)N1CCN(c2ccccc2)CC1 | 1 | 4 | -6 | 14 | 7 | / | / | /
CC(=O)NCCOc1nc(N(C)C)nc(N2CCOCC2)n1 | 8 | 1 | 20 | -9 | -4 | / | / | /
O=[N+]([O-])c1cccc(COc2ccccc2CO)c1 | / | -3 | / | / | -5 | / | / | /
CC(=O)c1cccc(OCc2cc(C(=O)N3C[C@@H](C)O[C@@H](C)C3)no2)c1 | -5 | 6 | -10 | 12 | 7 | / | / | /
CCOc1ccc(NC(=S)Nc2ccc(OC)cc2)cc1 | -2 | 3 | -7 | -3 | 75* | 63* | -1 | -15
